Source: PubChem BioAssay (several laboratories)
A selection: hits, their analogues and other compounds. The true share with any hit is near 4%.
Pf gametocyte: P. falciparum stage V gametocyte viability inhibition | 0.065% of 150,000 active | P. falciparum stage V gametocytes, ATP luminescence, 24 h | inhibition, % at 10.9 µM;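 active = inhibition above the mean plus 3 SD of compounds within the control limits, set per campaign, cut at about 38% in these data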
KCC2 mod: KCC2 (human) Cl- transport modulation. KCC2 cells, thallium flux FluoZin-2 fluorescence. B-score of Tl+ flux slope (higher = more flux/activation; lower = inhibition) at 10 µM. 2.2% of 190,000 active;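 active = thallium flux slope and its plate-corrected score both differing from the plate sample mean at a set confidence after two filtering rounds, in either direction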;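 also: slope of fluorescence scaled to starting intensity during 10 to 20 s after thallium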
WT yeast gro inh: growth inhibition of WT yeast, mitochondrial fusion screen | mitochondrial fusion phenotypic screen, WT strain | inhibition, % at 10 µM | 2.1% of 190,000 active; in the data active = inhibition above about 58%; tested in S. cerevisiae
bCat nuc transl: alters nuclear translocation of beta-catenin in HeLa cells | immunofluorescence imaging | nuclear translocation activity, % at 5 µM | 0.3% of 190,000 active | AID 1665;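 active = nuclear translocation activity above 50% at 5 µM, with a well cell count of 50 or more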;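 also: per-cell ratio of nuclear to cytoplasmic median beta-catenin stain intensity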
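Test system: human HeLa cells, native beta-catenin. Compound dosing: 5 µM primary single dose, 0.1% DMSO, 0.02–20 µM confirmation series. Incubation: compound exposure 24 h at 37°C. Detection: beta-catenin immunostaining with DAPI counterstain, 20x imaging, 6 fields/well. Read-out basis: Nuclear/cytoplasmic beta-catenin signal ratio, % activation.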
MT stabilizer: microtubule stabilization, imaging screen | % tubulin-high responders, % at 10 µM | HeLa tubulin immunostaining HCS, 24 h; share of cells brighter than vehicle mean+2SD | 0.83% of 200,000 active;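 active = plate Z-score above 3 for both tubulin-high and condensed-nucleus cell shares, with cell loss under 80%, at 10 µM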;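 also: anti alpha tubulin signal scored within the nucleus-defined area of each cell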
A number is an active result; . = inactive; ? = inconclusive; / = no result shown.

SMILES	Pf gametocyte	KCC2 mod	WT yeast gro inh	bCat nuc transl	MT stabilizer
CCn1nc(C)c(C(=O)Nc2cc(Oc3cc(C)cc(C)c3)cc([N+](=O)[O-])c2)c1C	/	.	69	.	.
COc1ccc(S(=O)(=O)N2c3cc(C)ccc3OCC2C(C)(C)C)cc1 (stereo not given)	.	/	.	/	.
CCNC(=S)N/N=C/c1cn(Cc2ccccc2F)c2ccccc12	/	.	.	.	.
CCCCn1c(NC(=S)Nc2ccccc2)nc2ccccc21	.	47	.	.	.
CCCN(CCC)CCCNC(=O)CS(=O)Cc1nc(-c2ccc(OC)c(OC)c2)oc1C (stereo not given)	.	/	71	/	.
Fc1ccccc1/C=N/NC(=S)Nc1ccc(Cl)cc1Cl	.	15	.	?	17
CCc1ccc(S(=O)(=O)NCc2csc(-c3ccccc3)n2)s1	/	-4.9	.	.	.
Fc1ccc(CNC(=S)NC2CCCCCC2)cc1	.	.	71	.	.
Cc1oc2c(Cl)c(Cl)c(O)c(CN(C)C)c2c1C(=O)c1ccc(Cl)cc1	.	/	/	/	/
C=CCn1c(COc2ccccc2-c2ccccc2)nnc1SCC(=O)NC(=O)NCc1ccco1	/	.	95	.	.
O=C(Nc1ccc(Cl)cc1)N1CCN(c2ccc3nnc(-c4ccc(F)cc4)n3n2)CC1	.	.	80	.	.
CC(C)SC1=NC(C)(C)C=C(/C=C/c2ccc(Cl)cc2Cl)N1	.	.	76.8	/	.
CC(C)SC1=NC(C)(C)C=C(/C=C/c2c(Cl)cccc2Cl)N1	/	.	65.5	/	.
N#Cc1nc(Cl)c(Cl)c(NN)c1Cl	.	.	/	.	/
N#Cc1ccc(Cl)cc1NC(=O)CSc1nc2nc(-c3cccs3)cc(C(F)(F)F)c2c(=O)[nH]1	/	.	/	.	/
CCOC(=O)Cn1c(=NC(=O)c2ccc([N+](=O)[O-])s2)sc2ccccc21	/	.	64.5	.	.
NC(=O)N=Nc1c2[nH]c3ccccc3nc-2c2ccccc12	.	.	/	.	/
CCc1nnc(NC(=O)CSc2nnc(-c3ccccc3O)n2-c2ccc(C)cc2C)s1	/	.	.	.	38
Cc1nc(-c2ccncc2)sc1C(=O)Nc1ccc(Br)cc1	.	.	.	.	.
CCCCCCn1c(SCC(=O)Nc2cc(C)on2)nc2ccccc2c1=O	.	/	.	.	.
CC(=O)NCCn1c(SCc2ccc(C)cc2)nc2ccccc2c1=O	.	.	65.3	.	.
Cc1cc(-c2ccc(Br)s2)nc(-n2cccc2)n1	.	.	.	.	.
O=C(Nc1nc2ccsc2c(=O)s1)c1ccc(F)cc1Cl	.	.	/	.	/
O=C1CSC(c2cccc([N+](=O)[O-])c2)N1c1c(F)cccc1F (stereo not given)	.	.	.	.	10
Cc1ccc(Cl)cc1NC(=S)NCCCSC1CCCCC1	.	.	86.2	.	.
SMILES	Pf gametocyte	KCC2 mod	WT yeast gro inh	bCat nuc transl	MT stabilizer
O=C(/C=C/c1ccco1)NC(=S)Nc1nc(-c2ccc(Cl)cc2)cs1	.	.	.	.	12
C=C(C)c1cccc(C(C)(C)NC(=O)Nc2ncccn2)c1	/	/	.	/	.
Cc1cccc(Cc2cnc(N3C(=N)SC(c4ccccc4)C3=O)s2)c1 (stereo not given)	.	.	.	.	.
Cc1ccc(C(=O)N/N=C2\CCCc3ccccc32)c(C)c1	.	.	.	.	.
CC(C)c1nc(SCC(=O)Nc2ccc3c(c2)OCCO3)c2c(=O)n(C)c(=O)n(C)c2n1	/	.	.	.	21.7
C(=N\n1cnnc1)/c1cccc(Oc2ccccc2)c1	.	.	.	.	.
O=C(CSCc1ccc(Cl)cc1Cl)Nc1nccs1	.	.	.	.	.
O=C(CN1C(=O)S/C(=C\C=C\c2ccccc2)C1=O)Nc1cccc(O)c1	.	.	.	.	.
CC(=O)N1c2ccccc2C(C)=CC1(C)C	.	.	/	.	/
CCCCNC(=O)Nc1ccccc1CC	/	.	/	.	/
CC(=O)C1=C(C)N=c2s/c(=C/c3ccc4c(c3)OCO4)c(=O)n2C1c1ccc(N(C)C)cc1 (stereo not given)	.	/	.	/	/
FC(F)(F)c1cccc(NC(=S)N(CCCN2CCCC2)Cc2cccn2Cc2ccc(Cl)cc2)c1	.	.	.	.	76.4
C/C(=N\NC(=O)CSc1nc(C)cc(C)n1)c1ccc([N+](=O)[O-])cc1	.	.	/	.	/
CC(C(=O)NC(=O)NC1CCCCC1)N1CCN(C(c2ccccc2)c2ccccc2)CC1 (stereo not given)	.	.	73	.	.
O=C(NC1CCCCC1)C(=S)NCCc1ccccc1	/	.	.	.	.
CC(=O)Nc1ccc(S(=O)(=O)N2c3ccccc3C(C)=CC2(C)C)cc1	.	.	.	81.2	8.6
COc1ccc(N2CCN(C(=O)Cc3ccc(OC)c(OC)c3)CC2)cc1	.	/	/	/	/
C=CCN1C=CC(=CC=C(C#N)C#N)C=C1	.	.	/	.	/
CCOP(=O)(OCC)C(NC(=O)/C=C/c1ccc(OC)cc1)c1ccccc1 (stereo not given)	.	.	.	.	.
O=C(NCCO)C(O)C(O)C(=O)NCCO (stereo not given)	.	.	.	.	.
O=C(OCCN1C(=O)c2cccc3c(N4CCOCC4)ccc(c23)C1=O)c1cc(Cl)cc(Cl)c1	/	.	.	/	30.4
CCn1c2ccccc2c2cc(NC(=O)CSc3nnc(-c4ccccc4)o3)ccc21	/	.	/	.	16
Cc1cccc(OCCCC(=O)Nc2ccc(N3CCCCC3)cc2)c1C	.	/	61	.	.
COc1ccc(C2=NOC(C(=O)NCc3ccccc3)C2)cc1 (stereo not given)	/	.	.	154	.
CC(C)NC(=S)N/N=C/c1ccc(C(C)(C)C)cc1	.	.	61	.	.
SMILES	Pf gametocyte	KCC2 mod	WT yeast gro inh	bCat nuc transl	MT stabilizer
O=C1C=CC(=O)N1CCCCCCN1C(=O)C=CC1=O	.	.	92.0	.	.
O=C(O)C1C2C=CC(C2)C1C(=O)Nc1ccc(C(=O)N2CCCCC2)cc1 (stereo not given)	/	.	68	.	.
Cc1ccccc1NC(=S)N(Cc1ccco1)C(C)c1cccs1 (stereo not given)	.	.	.	.	.
O=C(O)c1cc(-c2ccco2)[nH]n1	.	.	.	.	.
CCOc1cccc(OCCCNCCCOC)c1	/	.	60	/	.
C/C(=N\Nc1nc2ccccc2s1)c1ccc(Br)s1	.	.	94	.	.
Cc1cccc(NC(=O)NCCc2ccc(Cl)cc2)c1	.	.	.	.	.
COC(=O)c1ccc(C(=O)OC)c(NC(=S)N2CCN(C(=O)C3CCCO3)CC2)c1 (stereo not given)	.	.	/	.	/
CCN=c1scc(-c2ccccc2)n1/N=C/c1ccccn1	/	-3.8	.	.	.
COCCCN=C1NN=C(c2cc(C)n(-c3ccccc3)c2C)CS1	.	.	.	.	.
